Screens as filed in PubChem BioAssay.
PAFAH1B2 inh: inhibitors of human PAFAH1B2 | 1.2% of 340,000 active | P68402 | inhibition, % at 3.39 µM | recombinant PAFAH1B2, FP-rhodamine activity probe, fluorescence polarization | AID 492953;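 active means inhibition above the mean of all tested compounds plus 3 SD, cut at about 24% in these data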;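 further: 0% = enzyme with DMSO and 100% = wells lacking PAFAH1B2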
PAFAH1B3 inh: blocks human PAF acetylhydrolase 1B catalytic subunit 3. Q15102. recombinant PAFAH1B3, FP-rhodamine probe, fluorescence polarization. inhibition, % at 3.39 µM. 0.28% of 340,000 active. AID 492972;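 active means inhibition above the screen-wide average of all tested compounds plus 3 SD, cut at about 25% in these data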;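 further: 0% = enzyme with DMSO only and 100% = wells lacking PAFAH1B3 protein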
Target sequence (Q15102 whole entry, looked up): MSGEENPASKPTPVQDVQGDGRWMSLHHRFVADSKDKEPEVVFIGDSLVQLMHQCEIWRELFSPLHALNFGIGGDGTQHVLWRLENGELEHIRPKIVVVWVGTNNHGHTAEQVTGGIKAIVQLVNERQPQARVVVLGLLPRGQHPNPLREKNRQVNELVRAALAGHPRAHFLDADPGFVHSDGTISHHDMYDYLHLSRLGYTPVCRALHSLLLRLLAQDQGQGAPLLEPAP
IMP-1 inhibitor: blocks Pseudomonas aeruginosa IMP-1 metallo-beta-lactamase | inhibition, % at 5.6 µM | 0.45% of 290,000 active | purified IMP-1, nitrocefin hydrolysis, epi-absorbance fluorescence;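 active means inhibition above the mean plus 3 SD of all compounds in the same screening run, cut at about 4.5% in these data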;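 further: 0% = IMP-1 with DMSO and 100% = DMSO wells lacking enzyme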
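System: purified IMP-1 / Input: IMP-1 dispensed at 0.2 nM / Medium: 50 mM HEPES pH 7.1, 50 µM ZnSO4, 0.05% Brij 35 / Timing: 15 min enzyme–compound preincubation, then 25 min nitrocefin reaction, 25 °C / Technique: plate fluorescence quenching by hydrolysis product, ex 480/em 530 nm / Repeats: singlicate testing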
VIM-2 inhibitor: blocks Pseudomonas aeruginosa VIM-2 metallo-beta-lactamase; purified VIM-2, nitrocefin hydrolysis, epi-absorbance fluorescence; inhibition, % at 5.6 µM; 0.89% of 290,000 active;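 active means inhibition above the mean of all tested compounds plus 3 SD, cutoff set per screening run, cut at about 7.5% in these data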;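 further: red hydrolysis product quenches plate fluorescence so inhibitors raise well fluorescence; 0% = enzyme with DMSO and 100% = DMSO without enzyme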
pPAFAH FP inh: inhibitors of human plasma PAF acetylhydrolase (pPAFAH); recombinant pPAFAH, FP-rhodamine probe fluorescence polarization; inhibition, % at 3.39 µM; Q13093; 1.5% of 330,000 active; AID 463082;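 active means inhibition above the mean inhibition across the screen plus 3 SD, cut at about 25% in these data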;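 further: inhibitors block binding of the rhodamine activity-based probe so polarization drops; 0% = enzyme with DMSO and 100% = wells lacking pPAFAH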
Target sequence (Q13093 whole entry, looked up): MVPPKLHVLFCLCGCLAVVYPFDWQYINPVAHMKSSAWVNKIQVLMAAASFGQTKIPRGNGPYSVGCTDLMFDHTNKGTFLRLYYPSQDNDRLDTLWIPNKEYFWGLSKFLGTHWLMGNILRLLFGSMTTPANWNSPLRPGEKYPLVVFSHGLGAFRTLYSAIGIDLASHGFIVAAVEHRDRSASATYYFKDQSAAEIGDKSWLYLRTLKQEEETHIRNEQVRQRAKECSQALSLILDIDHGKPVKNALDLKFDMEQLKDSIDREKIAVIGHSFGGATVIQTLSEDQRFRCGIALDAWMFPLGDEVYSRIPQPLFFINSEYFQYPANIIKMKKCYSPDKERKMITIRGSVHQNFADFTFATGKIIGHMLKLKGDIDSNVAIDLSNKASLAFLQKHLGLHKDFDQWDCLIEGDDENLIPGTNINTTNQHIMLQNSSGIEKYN
PAFAH2 inh: PAFAH2 (human) inhibition | Q99487 | recombinant PAFAH2, FP-rhodamine activity probe, fluorescence polarization | inhibition, % at 3.39 µM | 0.99% of 340,000 active;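 active means inhibition above the mean over all tested compounds plus 3 SD, cut at about 30% in these data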;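 further: inhibitors block probe labeling of enzyme so polarization drops; 0% = enzyme with DMSO and 100% = wells lacking PAFAH2 protein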
* = called active by the depositor; · = no result shown. Shown are actives, neighbours in structure and some others; about 3.6% of the full set was active somewhere.

SMILES | PAFAH1B2 inh | PAFAH1B3 inh | IMP-1 inhibitor | VIM-2 inhibitor | pPAFAH FP inh | PAFAH2 inh
COc1ccc(C2=Nn3c(nnc3-c3ccccc3OC)SC2)cc1OC1CCOC1 (configuration not stated) | 4 | 8 | · | · | 2 | 9
C/C(=N\OCC(=O)OCC(=O)N(C)c1ccccc1)c1ccc2c(c1)OCO2 | 4 | 10 | · | · | 4 | 8
Cc1ccccc1CN1CCN(Cc2cc(=O)c3ccccc3[nH]2)CC1CCO (configuration not stated) | -1 | 10 | 8.3* | -2 | 3 | 4
O=C(Nc1ccsc1C(=O)O)c1ccccc1Cl | 0 | -3 | -1 | 0 | -8 | 2
Cc1ccc(S(=O)(=O)N2CCCN(C(=O)c3cc4ccccc4[nH]3)CC2)cc1 | 15 | 11 | -2 | -1 | 0 | -2
O=C(O)c1cccc(S(=O)(=O)NCc2cccs2)c1 | 6 | 4 | -3 | -2 | 6 | -2
CCOC(=O)c1c(N)sc2c1CCSC2 | -3 | 3 | 14* | 0 | 13 | -4
CCN(CC)c1ccc(/C=C2\CCC(/C=N/NC(=O)c3ccc(=O)n(C)c3)=C2N2CCOCC2)cc1 | 3 | 5 | 0 | -1 | 29* | -1
Cc1ccc(C(=O)NN2C(=O)c3ccc(S(=O)(=O)c4ccc(C(=O)O)cc4)cc3C2=O)cc1 | 24* | 3 | -1 | -3 | -1 | 5
Cc1ccc(OCC(=O)NC2CCCC(C)C2C)c([N+](=O)[O-])n1 (configuration not stated) | -1 | -7 | · | · | 3 | -2
CC(C)(C)c1ccc(C(=O)CC(=O)c2cc(Cl)ccc2O)cc1 | 0 | 4 | -3 | -2 | -2 | -6
CNC(=S)Nc1cccc(S(=O)(=O)NCc2ccco2)c1 | 1 | -4 | · | · | 2 | 8
Cc1ccc(-c2noc(CSc3nnc(Cc4ccccc4)n3-c3ccc(Cl)cc3)n2)cc1 | 20 | -4 | -1 | -2 | 25* | -2
CN(C)c1ccc(NC(=O)c2cccc(C(=O)Nc3ccc(N(C)C)cc3)n2)cc1 | -1 | 8 | -3 | -2 | 26* | -5
COc1cccc(Nc2cc(C)nc3nc(C)nn23)c1 | 4 | 9 | -1 | 11* | 8 | 0
O=C(OC1CCOC1=O)c1cccc(S(=O)(=O)Nc2cccc(Cl)c2)c1 (configuration not stated) | -4 | 9 | -2 | -1 | 27* | 16
Nc1ccc2c(O)cc(S(=O)(=O)O)cc2c1 | 37* | 60* | · | · | · | 54*
Cc1cc(/C=C2/C(=N)N3C(=NC2=O)SN=C3S(C)(=O)=O)c(C)n1-c1ccccc1F | -6 | -6 | 2 | -2 | -8 | -9
COC(=O)CSc1nc2sc3c(c2c(=O)n1-c1ccc(OC)cc1)CCN(C)C3 | 0 | -3 | 5.8* | 2 | · | 2
O=C(NC(=S)NNC(=O)[C@H]1C[C@@H]1c1ccccc1)c1ccc(F)cc1 | 4 | 1 | 1 | -1 | 0 | 1
CC(=O)OC[C@]12CC[C@H]3[C@@](C)(CC[C@H]4C(C)(C)CCC[C@]34C)[C@@H]1C[C@@H](C1=CC(=O)O[C@@H]1OC(C)=O)O2 | · | · | · | · | 7 | ·
COc1ccc(CCn2c(=N)c(C(=O)NC3CCCC3)cc3c(=O)n4ccccc4nc32)cc1 | -4 | -2 | -2 | 3 | 4 | 1
COc1ccccc1NS(=O)(=O)c1cc(C(=O)N2CCN(C/C=C/c3ccccc3)CC2)ccc1C | 5 | 2 | -5 | -4 | 5 | 3
Cc1cc(C)nc(N2CCN(S(=O)(=O)c3ccc(F)cc3)CC2)n1 | 6 | 11 | 1 | 0 | -2 | 6
CCOc1ccc(CCNC(=O)COC(=O)c2ccc(OC)c(OC)c2OC)cc1OCC | 2 | 2 | -4 | -1 | 3 | 20
SMILES | PAFAH1B2 inh | PAFAH1B3 inh | IMP-1 inhibitor | VIM-2 inhibitor | pPAFAH FP inh | PAFAH2 inh
Cc1csc(=O)n1CCC(=O)OCc1nnc(-c2ccc(Cl)cc2)o1 | 4 | 5 | · | · | · | -3
Cc1ccc(-n2c(SCC(=O)N3CCCCC3)nc(O)c(Cc3ccccc3)c2=O)cc1 | 9 | 4 | 9.3* | -1 | 2 | 15
CCCOc1cccc(C(=O)NC(=S)Nc2ccc(N3CCN(C)CC3)cc2)c1 | · | · | 0 | 12* | 6 | ·
C=CCNC(=S)N/N=C(\C)c1cccnc1 | 2 | 0 | -4 | 0 | 6 | -1
CCN(CC)S(=O)(=O)c1cccc(C(=O)OCC(=O)NC(C)c2ccccc2)c1 (configuration not stated) | 5 | 5 | -4 | -3 | 27* | 45*
Cc1ccc(-c2nc(CSCC(=O)N3CCN(c4ccccn4)CC3)c(C)o2)cc1 | 25* | 3 | -2 | 1 | 0 | 3
Cc1cc(OCC(=O)NCc2ccccn2)c2c(C)c(C)c(=O)oc2c1 | -3 | 5 | 0 | 9.0* | 1 | 1
CCOc1ccc(CC(=O)Nc2ccc(S(=O)(=O)N3CCCC3)cc2)cc1 | 1 | 0 | -1 | -2 | 2 | -7
O=C(Nc1cccc([N+](=O)[O-])c1)NC1CCCCCCC1 | 14 | 7 | -2 | -2 | · | -4
N#Cc1c(-c2ccco2)cc(C2CC2)nc1SCC(=O)c1ccccc1 | -5 | 3 | 0 | 0 | 10 | 3
COc1cc(-c2cc(=O)c3ccccc3o2)ccc1O | -4 | 8 | -2 | 9.5* | 14 | -2
CCCCOC(=O)Nc1nnc(COc2ccccc2)s1 | 7 | -6 | -2 | -1 | 5 | -5
N=c1c(C(=O)NCCN2CCOCC2)cc2c(=O)n3ccccc3nc2n1Cc1ccc(F)cc1 | -2 | 5 | -4 | 8.1* | 0 | 4
CN(C)C(=O)COC(=O)c1ccccc1Nc1ccc(SC(F)F)cc1 | 4 | 9 | -3 | -1 | 26* | 6
Cc1ccc(S(=O)(=O)CC(=O)N2CCN(c3ccc(F)cc3)CC2)cc1 | 13 | 5 | -2 | -1 | 6 | -3
C=CCn1c(SCC(=O)c2ccc(O)c(O)c2)nnc1-c1cccc(Cl)c1 | 5 | 5 | · | · | 28* | 39*
CCCCN(C(=O)c1c(C)[nH]c(C(=O)OCC)c1C)c1ccccc1 | 28* | -3 | -3 | -3 | 2 | 9
O=C(CC(c1ccccc1)(c1ccccc1)c1ccccc1)N[C@@H](Cc1ccccc1)C(=O)O | 25* | 4 | -3 | -4 | 7 | 0
NC1=NC(=O)/C(=C/c2cn(CCC(=O)O)nc2-c2ccc(Cl)cc2)S1 | 50* | 6 | -3 | -1 | 1 | 5
CCOC(=O)N1CCN(C(=O)Cc2ccccc2[N+](=O)[O-])CC1 | 2 | 1 | -3 | -1 | -7 | 2
CC(C)(C)c1ccc(OCC(=O)NNC(=O)Nc2ccccc2)cc1 | 39* | 6 | -3 | -5 | 30* | -4
